In ChEMBL document CHEMBL4145441, “Discovery of N-(5-((5-chloro-4-((2-(isopropylsulfonyl)phenyl)amino)pyrimidin-2-yl)amino)-4-methoxy-2-(4-methyl-1,4-diazepan-1-yl)phenyl)acrylamide (CHMFL-ALK/EGFR-050) as a potent ALK/EGFR dual kinase inhibitor capable of overcoming a variety of ALK/EGFR associated drug resistant mutants in NSCLC” (Eur J Med Chem, 2017):

How the values were obtained:
[1] = system: NCI-H1975; assay: Growth inhibition of human NCI-H1975 cells after 72 hrs by CellTiter-Glo assay; type: functional; details: NCI-H1975, 72 h
Summary of the method: (§1)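 Antiproliferative GI50 against H1975 and H3122 cells; each GI50 value obtained from triplicate testing.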

[2] = system: NCI-H3122; assay: Growth inhibition of human NCI-H3122 cells after 72 hrs by CellTiter-Glo assay; type: functional; details: NCI-H3122, 72 h; summary of the method: as §1
[3] = Antiproliferative activity against mouse BAF3 cells after 72 hrs by CellTiter-Glo assay; type: cell-based
[4] = system: NCI-H3122; assay: Antiproliferative activity against human NCI-H3122 cells harboring EML4-fused ALK varian1 after 72 hrs by CellTiter-Glo assay; type: functional; details: NCI-H3122, 72 h; summary of the method: as §1
[5] = Antiproliferative activity against CHO cells after 72 hrs by CellTiter-Glo assay; type: cell-based, Cricetulus griseus; details: chinese hamster
[6] = Antiproliferative activity against CHL cells after 72 hrs by CellTiter-Glo assay; type: cell-based, Cricetulus griseus; details: chinese hamster
[7] = biological target: T1, Epidermal growth factor receptor (Homo sapiens, UniProt P00533); assay: Inhibition of TEL-fused EGFR (unknown origin) expressed in mouse BAF3 cells assessed as decrease in cell proliferation after 72 hrs by CellTiter-Glo assay; type: cell-based
T1 sequence (P00533 whole entry, the tested form may be a part): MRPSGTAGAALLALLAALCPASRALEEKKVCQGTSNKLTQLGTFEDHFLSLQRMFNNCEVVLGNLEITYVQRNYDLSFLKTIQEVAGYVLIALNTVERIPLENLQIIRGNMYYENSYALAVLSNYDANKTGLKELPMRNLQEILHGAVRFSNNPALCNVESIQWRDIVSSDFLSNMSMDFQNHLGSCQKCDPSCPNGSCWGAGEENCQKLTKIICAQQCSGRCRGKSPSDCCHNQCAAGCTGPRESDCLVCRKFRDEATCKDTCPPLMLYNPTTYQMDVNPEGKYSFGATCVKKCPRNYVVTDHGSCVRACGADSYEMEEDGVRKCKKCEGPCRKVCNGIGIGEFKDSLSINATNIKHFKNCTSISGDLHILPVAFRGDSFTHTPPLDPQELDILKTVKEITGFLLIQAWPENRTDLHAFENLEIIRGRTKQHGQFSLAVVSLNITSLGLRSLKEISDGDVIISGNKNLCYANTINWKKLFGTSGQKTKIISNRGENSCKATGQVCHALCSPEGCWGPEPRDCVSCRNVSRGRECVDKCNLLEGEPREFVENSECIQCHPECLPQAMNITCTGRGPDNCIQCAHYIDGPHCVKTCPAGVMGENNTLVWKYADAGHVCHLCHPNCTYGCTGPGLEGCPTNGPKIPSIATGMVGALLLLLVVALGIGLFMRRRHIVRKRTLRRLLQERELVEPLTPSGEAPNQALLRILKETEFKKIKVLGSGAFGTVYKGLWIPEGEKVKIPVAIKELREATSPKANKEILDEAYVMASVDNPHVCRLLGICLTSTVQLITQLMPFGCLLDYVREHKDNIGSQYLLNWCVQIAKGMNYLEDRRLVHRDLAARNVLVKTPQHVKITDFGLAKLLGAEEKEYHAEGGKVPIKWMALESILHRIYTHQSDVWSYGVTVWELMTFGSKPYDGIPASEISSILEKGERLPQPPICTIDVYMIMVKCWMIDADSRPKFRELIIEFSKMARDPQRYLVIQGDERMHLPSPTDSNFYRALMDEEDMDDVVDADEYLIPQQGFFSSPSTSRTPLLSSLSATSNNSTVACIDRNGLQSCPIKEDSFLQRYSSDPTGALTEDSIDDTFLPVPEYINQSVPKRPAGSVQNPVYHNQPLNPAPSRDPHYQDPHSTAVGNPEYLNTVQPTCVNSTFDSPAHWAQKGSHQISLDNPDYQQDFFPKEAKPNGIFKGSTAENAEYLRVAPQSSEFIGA

[8] = system: Epidermal growth factor receptor (Homo sapiens), P00533 [C797S]; assay: Inhibition of TEL-fused EGFR C797S mutant (unknown origin) expressed in mouse BAF3 cells assessed as decrease in cell proliferation after 72 hrs by CellTiter-Glo assay; type: cell-based
Chain of Epidermal growth factor receptor (Homo sapiens), P00533 [C797S] (P00533 whole entry C797S, the tested form may be a part): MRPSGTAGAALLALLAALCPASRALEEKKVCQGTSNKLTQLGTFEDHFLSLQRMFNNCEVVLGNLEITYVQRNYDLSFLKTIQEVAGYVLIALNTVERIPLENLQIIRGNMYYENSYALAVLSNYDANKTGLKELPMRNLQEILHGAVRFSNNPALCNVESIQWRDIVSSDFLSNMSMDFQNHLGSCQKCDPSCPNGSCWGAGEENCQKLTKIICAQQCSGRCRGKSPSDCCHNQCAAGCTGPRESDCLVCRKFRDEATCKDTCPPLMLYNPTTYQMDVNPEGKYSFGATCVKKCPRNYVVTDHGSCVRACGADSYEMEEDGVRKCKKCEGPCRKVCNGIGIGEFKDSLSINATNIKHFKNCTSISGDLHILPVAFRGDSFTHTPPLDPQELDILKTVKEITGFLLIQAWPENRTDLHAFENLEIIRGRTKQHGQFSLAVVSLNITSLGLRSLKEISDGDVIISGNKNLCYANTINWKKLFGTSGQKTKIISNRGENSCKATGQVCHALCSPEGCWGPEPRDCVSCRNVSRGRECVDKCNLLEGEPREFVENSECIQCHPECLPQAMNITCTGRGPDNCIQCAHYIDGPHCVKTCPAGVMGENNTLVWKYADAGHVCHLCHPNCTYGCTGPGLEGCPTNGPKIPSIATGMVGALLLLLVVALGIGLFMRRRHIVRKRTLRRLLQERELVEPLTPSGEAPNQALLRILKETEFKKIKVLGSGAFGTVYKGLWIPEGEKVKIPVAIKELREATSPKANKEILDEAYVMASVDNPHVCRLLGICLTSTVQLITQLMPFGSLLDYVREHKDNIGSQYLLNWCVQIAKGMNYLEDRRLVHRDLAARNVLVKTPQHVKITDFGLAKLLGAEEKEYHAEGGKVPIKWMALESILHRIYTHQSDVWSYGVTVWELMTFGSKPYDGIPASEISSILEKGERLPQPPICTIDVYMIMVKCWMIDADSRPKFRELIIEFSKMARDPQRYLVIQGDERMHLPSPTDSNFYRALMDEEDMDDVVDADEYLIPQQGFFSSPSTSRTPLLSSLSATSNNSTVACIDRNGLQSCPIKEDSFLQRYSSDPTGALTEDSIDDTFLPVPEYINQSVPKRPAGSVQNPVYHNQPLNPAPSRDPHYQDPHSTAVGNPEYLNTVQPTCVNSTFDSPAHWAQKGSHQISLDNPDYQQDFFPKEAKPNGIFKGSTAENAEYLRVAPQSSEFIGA

[9] = system: Epidermal growth factor receptor (Homo sapiens), P00533 [T790M]; assay: Inhibition of TEL-fused EGFR T790M mutant (unknown origin) expressed in mouse BAF3 cells assessed as decrease in cell proliferation after 72 hrs by CellTiter-Glo assay; type: cell-based
Chain of Epidermal growth factor receptor (Homo sapiens), P00533 [T790M] (P00533 whole entry T790M, the tested form may be a part): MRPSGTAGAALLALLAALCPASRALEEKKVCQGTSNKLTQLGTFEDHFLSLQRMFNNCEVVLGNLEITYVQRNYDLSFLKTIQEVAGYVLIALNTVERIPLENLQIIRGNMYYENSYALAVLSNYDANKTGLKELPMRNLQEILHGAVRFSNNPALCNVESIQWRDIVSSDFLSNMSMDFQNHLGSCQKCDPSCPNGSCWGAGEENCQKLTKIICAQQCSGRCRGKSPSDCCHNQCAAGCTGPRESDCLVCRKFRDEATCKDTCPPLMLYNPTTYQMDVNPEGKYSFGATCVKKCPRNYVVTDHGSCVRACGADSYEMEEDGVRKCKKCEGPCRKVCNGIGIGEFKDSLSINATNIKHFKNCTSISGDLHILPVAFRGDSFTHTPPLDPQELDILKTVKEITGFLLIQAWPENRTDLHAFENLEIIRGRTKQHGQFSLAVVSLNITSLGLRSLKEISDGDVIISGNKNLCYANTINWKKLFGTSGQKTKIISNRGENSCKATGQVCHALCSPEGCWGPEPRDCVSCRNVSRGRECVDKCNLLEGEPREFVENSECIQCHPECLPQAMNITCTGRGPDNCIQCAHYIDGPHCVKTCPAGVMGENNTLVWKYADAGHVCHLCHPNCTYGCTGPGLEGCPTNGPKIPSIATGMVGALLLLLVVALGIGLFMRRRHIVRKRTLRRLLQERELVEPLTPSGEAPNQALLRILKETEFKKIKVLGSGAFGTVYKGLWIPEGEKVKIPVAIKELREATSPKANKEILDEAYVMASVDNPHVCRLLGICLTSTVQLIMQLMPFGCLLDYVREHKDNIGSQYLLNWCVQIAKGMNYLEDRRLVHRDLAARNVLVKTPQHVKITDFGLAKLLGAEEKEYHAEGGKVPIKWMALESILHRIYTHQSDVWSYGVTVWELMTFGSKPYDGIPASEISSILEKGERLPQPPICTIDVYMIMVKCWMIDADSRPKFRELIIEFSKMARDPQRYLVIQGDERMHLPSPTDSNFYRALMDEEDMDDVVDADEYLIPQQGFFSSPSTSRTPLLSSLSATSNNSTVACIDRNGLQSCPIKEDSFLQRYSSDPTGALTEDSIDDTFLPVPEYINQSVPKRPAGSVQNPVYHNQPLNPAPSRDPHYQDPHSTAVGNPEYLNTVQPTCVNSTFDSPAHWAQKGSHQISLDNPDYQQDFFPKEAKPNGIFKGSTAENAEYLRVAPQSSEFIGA

[10] = biological target: T1, Epidermal growth factor receptor; assay: Inhibition of full length EGFR del19 mutant (unknown origin) expressed in mouse BAF3 cells assessed as decrease in cell proliferation after 72 hrs by CellTiter-Glo assay; type: cell-based
[11] = system: Epidermal growth factor receptor (Homo sapiens), P00533 [L858R]; assay: Inhibition of full length EGFR L858R mutant (unknown origin) expressed in mouse BAF3 cells assessed as decrease in cell proliferation after 72 hrs by CellTiter-Glo assay; type: cell-based
[12] = system: Epidermal growth factor receptor (Homo sapiens), P00533 [L858R,T790M]; assay: Inhibition of full length EGFR L858R/T790M mutant (unknown origin) expressed in mouse BAF3 cells assessed as decrease in cell proliferation after 72 hrs by CellTiter-Glo assay; type: cell-based
Chain of Epidermal growth factor receptor (Homo sapiens), P00533 [L858R,T790M] (P00533 whole entry T790M/L858R, looked up): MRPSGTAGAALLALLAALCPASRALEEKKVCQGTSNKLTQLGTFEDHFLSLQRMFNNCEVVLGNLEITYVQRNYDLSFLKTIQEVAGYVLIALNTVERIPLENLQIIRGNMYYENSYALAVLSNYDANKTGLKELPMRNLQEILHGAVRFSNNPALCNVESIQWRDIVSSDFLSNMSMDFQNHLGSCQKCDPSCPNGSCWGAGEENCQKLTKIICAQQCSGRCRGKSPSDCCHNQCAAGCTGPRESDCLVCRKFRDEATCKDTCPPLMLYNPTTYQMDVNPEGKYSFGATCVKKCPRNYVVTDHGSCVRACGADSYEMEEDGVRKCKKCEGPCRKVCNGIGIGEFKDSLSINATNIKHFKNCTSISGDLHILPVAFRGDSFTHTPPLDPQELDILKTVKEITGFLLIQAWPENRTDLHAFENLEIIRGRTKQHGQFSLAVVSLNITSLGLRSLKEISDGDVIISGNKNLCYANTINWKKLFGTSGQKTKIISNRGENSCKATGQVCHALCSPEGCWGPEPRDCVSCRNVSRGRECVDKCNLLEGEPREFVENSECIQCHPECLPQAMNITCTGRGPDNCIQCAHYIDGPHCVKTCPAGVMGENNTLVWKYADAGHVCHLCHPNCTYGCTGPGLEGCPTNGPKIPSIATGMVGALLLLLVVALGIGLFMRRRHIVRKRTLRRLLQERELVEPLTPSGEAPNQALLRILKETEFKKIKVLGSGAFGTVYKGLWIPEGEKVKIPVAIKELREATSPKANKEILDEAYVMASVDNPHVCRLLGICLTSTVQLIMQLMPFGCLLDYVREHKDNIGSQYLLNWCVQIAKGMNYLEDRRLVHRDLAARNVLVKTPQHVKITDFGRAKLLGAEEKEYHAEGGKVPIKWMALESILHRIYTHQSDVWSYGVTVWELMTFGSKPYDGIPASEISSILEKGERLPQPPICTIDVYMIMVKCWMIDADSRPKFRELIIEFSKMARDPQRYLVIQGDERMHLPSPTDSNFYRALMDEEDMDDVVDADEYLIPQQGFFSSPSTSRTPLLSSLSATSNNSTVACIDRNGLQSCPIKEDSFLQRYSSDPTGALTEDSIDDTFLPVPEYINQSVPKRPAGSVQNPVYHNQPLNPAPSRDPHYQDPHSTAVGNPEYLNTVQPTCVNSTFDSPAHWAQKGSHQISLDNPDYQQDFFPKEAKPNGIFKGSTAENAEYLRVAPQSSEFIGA

[13] = system: Epidermal growth factor receptor (Homo sapiens), P00533 [L858R,T790M,C797S]; assay: Inhibition of full length EGFR L858R/T790M/C797S mutant (unknown origin) expressed in mouse BAF3 cells assessed as decrease in cell proliferation after 72 hrs by CellTiter-Glo assay; type: cell-based
[14] = system: NCI-H1975; assay: Antiproliferative activity against human NCI-H1975 cells harboring EGFR L858R/T790M mutant after 72 hrs by CellTiter-Glo assay; type: functional; details: NCI-H1975, 72 h; summary of the method: as §1
[15] = system: PC-9; assay: Antiproliferative activity against human PC9 cells harboring EGFR del19 mutant after 72 hrs by CellTiter-Glo assay; type: functional; details: PC-9, 72 h
[16] = system: HCC827; assay: Antiproliferative activity against human HCC827 cells harboring EGFR del19 mutant after 72 hrs by CellTiter-Glo assay; type: functional; details: HCC827, 72 h
[17] = system: NCI-H3255; assay: Antiproliferative activity against human H3255 cells harboring EGFR L858R mutant after 72 hrs by CellTiter-Glo assay; type: functional; details: NCI-H3255, 72 h
[18] = system: A549; assay: Antiproliferative activity against human A549 cells harboring wild-type EGFR after 72 hrs by CellTiter-Glo assay; type: functional; details: A549, 72 h
[19] = system: NCI-H2122; assay: Antiproliferative activity against human NCI-H2122 cells harboring wild-type EGFR after 72 hrs by CellTiter-Glo assay; type: functional; details: NCI-H2122, 72 h
[20] = system: NCI-H1355; assay: Antiproliferative activity against human NCI-H1355 cells harboring wild-type EGFR after 72 hrs by CellTiter-Glo assay; type: functional; details: NCI-H1355, 72 h
[21] = system: NCI-H2228; assay: Antiproliferative activity against human NCI-H2228 cells harboring EML4-fused ALK varian3 after 72 hrs by CellTiter-Glo assay; type: functional; details: NCI-H2228, 72 h

Row | Structure (SMILES) | GI50 [1] | GI50 [2] | further results
1 | C=CC(=O)Nc1cc(Nc2ncc(Cl)c(Nc3ccccc3S(=O)(=O)C(C)C)n2)c(OC)cc1N1CCOCC1 | 1200 nM | < 0.3 nM | –
2 | C=CC(=O)Nc1cc(Nc2ncc(Cl)c(Nc3ccccc3C#N)n2)c(OC)cc1N1CCC(N2CCN(C)CC2)CC1 | 200 nM | 98 nM | –
3 | C=CC(=O)Nc1cc(Nc2ncc(Cl)c(Nc3ccccc3S(=O)(=O)C(C)C)n2)c(OC)cc1N1CCN(S(C)(=O)=O)CC1 | 40 nM | – | –
4 | C[C@@H](Oc1cc(-c2cnn(C3CCNCC3)c2)cnc1N)c1c(Cl)ccc(F)c1Cl [CRIZOTINIB] | – | – | GI50 at 72 h [3]: 1100 nM; GI50 [4]: 37 nM; GI50 at 72 h [5]: 3200 nM; GI50 at 72 h [6]: 450 nM
5 | C=CC(=O)Nc1cc(Nc2ncc(Cl)c(Nc3ccccc3C#N)n2)c(OC)cc1N1CCOCC1 | 1200 nM | 370 nM | –
6 | CCC(=O)Nc1cc(Nc2ncc(Cl)c(Nc3ccccc3S(=O)(=O)C(C)C)n2)c(OC)cc1N1CCCN(C)CC1 | – | – | GI50 at 72 h [3]: 7100 nM; GI50 [7]: 1500 nM; GI50 [8]: 360 nM; GI50 [9]: 800 nM; GI50 [10]: 270 nM; GI50 [11]: 370 nM; GI50 [12]: 290 nM; GI50 [13]: 1700 nM; GI50 [14]: 700 nM; GI50 [15]: 340 nM; GI50 [16]: 2600 nM; GI50 [17]: 830 nM; GI50 [18]: 1200 nM; GI50 [19]: 3300 nM; GI50 [20]: 2200 nM; GI50 [4]: < 0.3 nM; GI50 [21]: 100 nM; GI50 at 72 h [5]: 3600 nM; GI50 at 72 h [6]: 1300 nM
7 | C=CC(=O)Nc1cc(Nc2ncc(Cl)c(Nc3ccccc3P(C)(C)=O)n2)c(OC)cc1N1CCN(CC)CC1 | 26 nM | 37 nM | –
8 | C=CC(=O)Nc1cc(Nc2ncc(Cl)c(Nc3ccccc3S(=O)(=O)C(C)C)n2)c(OC(C)C)cc1N1CCN(CC)CC1 | 300 nM | < 0.3 nM | –
9 | C=CC(=O)Nc1cc(Nc2nccc(Nc3ccccc3S(=O)(=O)C(C)C)n2)c(OC)cc1N1CCN(CC)CC1 | 190 nM | 41 nM | –
10 | COc1cc(N2CCC(N3CCN(C)CC3)CC2)ccc1Nc1ncc(Cl)c(Nc2ccccc2S(=O)(=O)C(C)C)n1 | – | – | GI50 [7]: 560 nM; GI50 [9]: 420 nM
11 | C=CC(=O)Nc1cc(Nc2ncc(Cl)c(Nc3ccc(F)c(Cl)c3)n2)c(OC)cc1N1CCN(C)CC1 | 100 nM | 300 nM | –
12 | C=CC(=O)Nc1cc(Nc2ncc(Cl)c(N(C)c3cccc(C(F)(F)F)c3)n2)c(OC)cc1N1CCN(C)CC1 | 1800 nM | 3600 nM | –
13 | C=CC(=O)Nc1cc(Nc2ncc(Cl)c(Nc3ccccc3P(C)(C)=O)n2)c(OC)cc1N1CCC(N(C)C)CC1 | 220 nM | 140 nM | –
14 | C=CC(=O)Nc1cc(Nc2ncc(Cl)c(Nc3ccccc3S(=O)(=O)N(C)C)n2)c(OC)cc1N1CCN(C)CC1 | 31 nM | 11 nM | –
15 | C=CC(=O)Nc1cc(Nc2ncc(Cl)c(Nc3ccccc3NC(=O)C(C)(C)C)n2)c(OC)cc1N1CCN(C)CC1 | 950 nM | 6500 nM | –
16 | C=CC(=O)Nc1cc(Nc2ncc(Cl)c(Nc3ccccc3P(C)(C)=O)n2)c(OC)cc1N1CCN(S(C)(=O)=O)CC1 | 890 nM | 800 nM | –
17 | C=CC(=O)Nc1cc(Nc2ncc(Cl)c(Nc3ccccc3S(=O)(=O)C(C)C)n2)c(OC)cc1N1CCN(C(C)C)CC1 | 25 nM | – | –
18 | C=CC(=O)Nc1cc(Nc2ncc(Cl)c(Nc3ccccc3C(=O)NC)n2)c(OC)cc1N1CCN(C(C)C)CC1 | 79 nM | 4.5 nM | –
19 | C=CC(=O)Nc1cc(Nc2ncc(Cl)c(NCc3cccs3)n2)c(OC)cc1N1CCN(C)CC1 | 220 nM | 270 nM | –

Row | Structure (SMILES) | GI50 [1] | GI50 [2] | further results
20 | C=CC(=O)Nc1cccc(Oc2nc(Nc3ccc(N4CCN(C)CC4)cc3OC)ncc2Cl)c1 | – | – | GI50 [8]: 890 nM; GI50 [9]: 2.1 nM; GI50 [14]: 56 nM; GI50 [15]: 27 nM; GI50 [16]: 7.4 nM; GI50 [17]: 390 nM; GI50 [18]: > 10000 nM; GI50 [19]: 5700 nM; GI50 [20]: 5300 nM; GI50 at 72 h [5]: 3900 nM; GI50 at 72 h [6]: 4400 nM
21 | C=CC(=O)Nc1cc(Nc2ncc(C)c(Nc3ccccc3S(=O)(=O)C(C)C)n2)c(OC)cc1N1CCC(N2CCN(C)CC2)CC1 | 27 nM | – | –
22 | C=CC(=O)Nc1cc(Nc2ncc(Cl)c(Nc3c(F)cccc3F)n2)c(OC)cc1N1CCN(C)CC1 | 130 nM | 2900 nM | –
23 | C=CC(=O)Nc1cc(Nc2ncc(Cl)c(Nc3ccccc3P(C)(C)=O)n2)c(OC)cc1N1CCOCC1 | 780 nM | 360 nM | –
24 | C=CC(=O)Nc1cc(Nc2ncc(Cl)c(Nc3cccc(C(F)(F)F)c3)n2)c(OC)cc1N1CCN(C)CC1 | 260 nM | 770 nM | –
25 | C=CC(=O)Nc1cc(Nc2ncc(Cl)c(Nc3ccccc3S(=O)(=O)C(C)C)n2)c(OC)cc1N1CCCCC1 | 240 nM | 29 nM | –
26 | C=CC(=O)Nc1cc(Nc2ncc(Cl)c(Nc3ccccc3S(=O)(=O)C(C)C)n2)ccc1N1CCC(N2CCN(C)CC2)CC1 | 7100 nM | 4900 nM | –
27 | C=CC(=O)Nc1cc(Nc2ncc(Cl)c(Nc3ccccc3C(=O)NC)n2)c(OC)cc1N1CCN(C(C)=O)CC1 | 250 nM | 12 nM | –
28 | C=CC(=O)Nc1cc(Nc2ncc(Cl)c(Nc3ccccc3C(=O)NC)n2)c(OC)cc1N1CCN(C2CCN(C)CC2)CC1 | 120 nM | 18 nM | –
29 | C=CC(=O)Nc1cc(Nc2ncc(Cl)c(NC3CC3)n2)c(OC)cc1N1CCN(C)CC1 | > 10000 nM | 3200 nM | –
30 | C=CC(=O)Nc1cc(Nc2ncc(Cl)c(Nc3ccccc3C#N)n2)c(OC)cc1N1CCN(CC)CC1 | 440 nM | 110 nM | –
31 | C=CC(=O)Nc1cc(Nc2ncc(Cl)c(Nc3ccccc3S(=O)(=O)C(C)C)n2)c(OC)cc1N1CCN(C)CC1 | 43 nM | 33 nM | –
32 | C=CC(=O)Nc1cc(Nc2ncc(C)c(Nc3ccccc3S(=O)(=O)C(C)C)n2)c(OC)cc1N1CCN(CC)CC1 | 43 nM | 2 nM | –
33 | C=CC(=O)Nc1cc(Nc2ncc(Cl)c(Nc3ccccc3S(=O)(=O)C(C)C)n2)c(OC)cc1N1CCN(CCOC)CC1 | 41 nM | – | –
34 | C=CC(=O)Nc1cc(Nc2ncc(Cl)c(Nc3ccccc3C#N)n2)c(OC)cc1N1CCN(C(C)C)CC1 | 430 nM | 110 nM | –
35 | C=CC(=O)Nc1cc(Nc2ncc(Cl)c(Nc3ccccc3P(C)(C)=O)n2)c(OC)cc1N1CCC(N2CCCCC2)CC1 | 41 nM | 78 nM | –
36 | C=CC(=O)Nc1cc(Nc2ncc(Cl)c(Nc3ccccc3S(=O)(=O)C(C)C)n2)c(OC)cc1N1CCC(N2CCN(C)CC2)CC1 | 23 nM | – | –
37 | C=CC(=O)Nc1cc(Nc2ncc(Cl)c(Nc3ccccc3C(=O)NC)n2)c(OC)cc1N1CCN(C)CC1 | 50 nM | 3.5 nM | –
38 | C=CC(=O)Nc1cc(Nc2ncc(Cl)c(Nc3ccccc3S(=O)(=O)C(C)C)n2)c(OC)cc1N1CCN(C2CCCCC2)CC1 | 77 nM | – | –
